Converted amounts (≈) assume the structure as drawn.

This experiment relates to Escherichia coli. The experiment in a line: Antimicrobial activity against Escherichia coli ATCC 25922. Type of experiment: functional. Summed up:
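Broth microdilution in trypticase soy broth; 2-fold serial dilutions giving final 512 to 1 µg/mL. Inoculum E. coli ATCC 25922 in TSB, final […] as printed. Incubated 37 °C for 24 h in plate reader, OD600 read every 20 min. MIC taken as lowest concentration preventing growth at 24 h.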
The term MIC denotes the lowest concentration that inhibits growth of the organism. High values mean a need for much substance, low ones inhibition by little substance. As for `CC(=O)N(CCC(=O)N(CCC(=O)N(CCN)CCC(=O)N(CCC(=O)N(CCC(=O)N(CCN)CCC(=O)N(CCC(=O)N(CCC(=O)N(CCN)CCC(=O)N(CCC(=O)N(CCC(=O)N(CCN)CCC(=O)N[C@@H](CCCCN)C(N)=O)CC(C)C)CC(C)C)CC(C)C)CC(C)C)CC(C)C)CC(C)C)CC(C)C)CC(C)C`, it took 256 µg/mL (≈ 154 µM) to inhibit growth (MIC).
Consider `CC(=O)NCCC(=O)N(CCC(=O)N(CCN)CCC(=O)NCCC(=O)N(CCC(=O)N(CCN)CCC(=O)NCCC(=O)N(CCC(=O)N(CCN)CCC(=O)NCCC(=O)N(CCC(=O)N(CCN)CCC(=O)NCCC(=O)N(CCC(=O)N(CCN)CCC(=O)NCCC(=O)N(CCC(=O)N(CCN)CCC(=O)NCCC(=O)N(CCC(=O)N(CCN)CCC(=O)N[C@@H](CCCCN)C(N)=O)CC(C)C)CC(C)C)CC(C)C)CC(C)C)CC(C)C)CC(C)C)CC(C)C`, for which 128 µg/mL (≈ 53.9 µM) was the least that counted as inhibitory (MIC).
For `CC(=O)N(CCC(=O)N(CCC(=O)N(CCCN(C)C)CCC(=O)N(CCC(=O)N(CCC(=O)N(CCCN(C)C)CCC(=O)N(CCC(=O)N(CCC(=O)N(CCCN(C)C)CCC(=O)N(CCC(=O)N(CCC(=O)N(CCCN(C)C)CCC(=O)N[C@@H](CCCCN)C(N)=O)CC(C)C)Cc1ccccc1)CC(C)C)Cc1ccccc1)CC(C)C)Cc1ccccc1)CC(C)C)Cc1ccccc1` the value was 128 µg/mL (≈ 65.1 µM); for `CC(=O)NCCC(=O)N(CCC(=O)N(CCCCN)CCC(=O)NCCC(=O)N(CCC(=O)N(CCCCN)CCC(=O)N[C@@H](CCCCN)C(N)=O)CC(C)C)CC(C)C`, above 512 µg/mL.
For `CC(=O)NCCC(=O)N(CCC(=O)N(CCCN(C)C)CCC(=O)NCCC(=O)N(CCC(=O)N(CCCN(C)C)CCC(=O)NCCC(=O)N(CCC(=O)N(CCCN(C)C)CCC(=O)NCCC(=O)N(CCC(=O)N(CCCN(C)C)CCC(=O)NCCC(=O)N(CCC(=O)N(CCCN(C)C)CCC(=O)NCCC(=O)N(CCC(=O)N(CCCN(C)C)CCC(=O)NCCC(=O)N(CCC(=O)N(CCCN(C)C)CCC(=O)N[C@@H](CCCCN)C(N)=O)CC(C)C)CC(C)C)CC(C)C)CC(C)C)CC(C)C)CC(C)C)CC(C)C` the value was above 512 µg/mL.
For `CC(=O)N(CCC(=O)N(CCCN(C)C)CCC(=O)N(CCC(=O)N(CCC(=O)N(CCCN(C)C)CCC(=O)N(CCC(=O)N(CCC(=O)N(CCCN(C)C)CCC(=O)N(CCC(=O)N(CCC(=O)N(CCCN(C)C)CCC(=O)N(CCC(=O)N(CCC(=O)N(CCCN(C)C)CCC(=O)N(CCC(=O)N[C@@H](CCCCN)C(N)=O)CC(C)C)Cc1ccccc1)CC(C)C)Cc1ccccc1)CC(C)C)Cc1ccccc1)CC(C)C)Cc1ccccc1)CC(C)C)Cc1ccccc1` the value was 128 µg/mL (≈ 53.1 µM); for `CC(=O)N(CCC(=O)N(CCC(=O)N(CCN)CCC(=O)N(CCC(=O)N(CCC(=O)N(CCN)CCC(=O)N(CCC(=O)N(CCC(=O)N(CCN)CCC(=O)N[C@@H](CCCCN)C(N)=O)CC(C)C)CC(C)C)CC(C)C)CC(C)C)CC(C)C)CC(C)C`, above 512 µg/mL; for `CC(=O)N(CCC(=O)N(CCC(=O)N(CCN)CCC(=O)N(CCC(=O)N(CCC(=O)N(CCN)CCC(=O)N(CCC(=O)N(CCC(=O)N(CCN)CCC(=O)N(CCC(=O)N(CCC(=O)N(CCN)CCC(=O)N(CCC(=O)N(CCC(=O)N(CCN)CCC(=O)N[C@@H](CCCCN)C(N)=O)CC(C)C)CC(C)C)CC(C)C)CC(C)C)CC(C)C)CC(C)C)CC(C)C)CC(C)C)CC(C)C)CC(C)C`, 256 µg/mL (≈ 126 µM).
As for `CC(=O)NCCC(=O)N(CCC(=O)N(CCCCN)CCC(=O)NCCC(=O)N(CCC(=O)N(CCCCN)CCC(=O)NCCC(=O)N(CCC(=O)N(CCCCN)CCC(=O)N[C@@H](CCCCN)C(N)=O)CC(C)C)CC(C)C)CC(C)C`, the MIC amounted to 512 µg/mL (≈ 424 µM).
For `CC(=O)N(CCC(=O)N(CCC(=O)N(CCCN(C)C)CCC(=O)N(CCC(=O)N(CCC(=O)N(CCCN(C)C)CCC(=O)N(CCC(=O)N(CCC(=O)N(CCCN(C)C)CCC(=O)N[C@@H](CCCCN)C(N)=O)CC(C)C)Cc1ccccc1)CC(C)C)Cc1ccccc1)CC(C)C)Cc1ccccc1` the value was 512 µg/mL (≈ 337 µM); for `CC(=O)N(CCC(=O)N(CCN)CCC(=O)N(CCN)CCC(=O)N(CCC(=O)N(CCN)CCC(=O)N(CCN)CCC(=O)N[C@@H](CCCCN)C(N)=O)CC(C)C)CC(C)C`, above 512 µg/mL.
For `CC(=O)NCCC(=O)N(CCC(=O)N(CCN)CCC(=O)NCCC(=O)N(CCC(=O)N(CCN)CCC(=O)NCCC(=O)N(CCC(=O)N(CCN)CCC(=O)NCCC(=O)N(CCC(=O)N(CCN)CCC(=O)NCCC(=O)N(CCC(=O)N(CCN)CCC(=O)NCCC(=O)N(CCC(=O)N(CCN)CCC(=O)NCCC(=O)N(CCC(=O)N(CCN)CCC(=O)NCCC(=O)N(CCC(=O)N(CCN)CCC(=O)N[C@@H](CCCCN)C(N)=O)CC(C)C)CC(C)C)CC(C)C)CC(C)C)CC(C)C)CC(C)C)CC(C)C)CC(C)C` the value was 256 µg/mL (≈ 95.3 µM); for `CC(=O)N(CCC(=O)N(CCC(=O)N(CCCN(C)C)CCC(=O)N(CCC(=O)N(CCC(=O)N(CCCN(C)C)CCC(=O)N(CCC(=O)N(CCC(=O)N(CCCN(C)C)CCC(=O)N(CCC(=O)N(CCC(=O)N(CCCN(C)C)CCC(=O)N(CCC(=O)N(CCC(=O)N(CCCN(C)C)CCC(=O)N[C@@H](CCCCN)C(N)=O)CC(C)C)Cc1ccccc1)CC(C)C)Cc1ccccc1)CC(C)C)Cc1ccccc1)CC(C)C)Cc1ccccc1)CC(C)C)Cc1ccccc1`, 128 µg/mL (≈ 53.1 µM).
For `CC(=O)NCCC(=O)N(CCC(=O)N(CCCN(C)C)CCC(=O)NCCC(=O)N(CCC(=O)N(CCCN(C)C)CCC(=O)NCCC(=O)N(CCC(=O)N(CCCN(C)C)CCC(=O)NCCC(=O)N(CCC(=O)N(CCCN(C)C)CCC(=O)NCCC(=O)N(CCC(=O)N(CCCN(C)C)CCC(=O)N[C@@H](CCCCN)C(N)=O)CC(C)C)CC(C)C)CC(C)C)CC(C)C)CC(C)C` the value was above 512 µg/mL.
`CC(=O)N(CCC(=O)N(CCC(=O)N(CCCCN)CCC(=O)N(CCC(=O)N(CCC(=O)N(CCCCN)CCC(=O)N[C@@H](CCCCN)C(N)=O)CC(C)C)CC(C)C)CC(C)C)CC(C)C` showed a minimum inhibitory concentration (MIC) above 512 µg/mL.
In the case of `CC(=O)N(CCC(=O)N(CCC(=O)N(CCCCN)CCC(=O)N[C@@H](CCCCN)C(N)=O)CC(C)C)CC(C)C`, the minimal inhibitory concentration (MIC) is above 512 µg/mL.
For `CC(=O)N(CCC(=O)N(CCCN(C)C)CCC(=O)N(CCC(=O)N(CCC(=O)N(CCCN(C)C)CCC(=O)N(CCC(=O)N(CCC(=O)N(CCCN(C)C)CCC(=O)N(CCC(=O)N(CCC(=O)N(CCCN(C)C)CCC(=O)N(CCC(=O)N(CCC(=O)N(CCCN(C)C)CCC(=O)N(CCC(=O)N(CCC(=O)N(CCCN(C)C)CCC(=O)N(CCC(=O)N[C@@H](CCCCN)C(N)=O)CC(C)C)Cc1ccccc1)CC(C)C)Cc1ccccc1)CC(C)C)Cc1ccccc1)CC(C)C)Cc1ccccc1)CC(C)C)Cc1ccccc1)CC(C)C)Cc1ccccc1` the value was 128 µg/mL (≈ 44.8 µM).
Take `CC(=O)N(CCC(=O)N(CCC(=O)N(CCCCN)CCC(=O)N(CCC(=O)N(CCC(=O)N(CCCCN)CCC(=O)N(CCC(=O)N(CCC(=O)N(CCCCN)CCC(=O)N[C@@H](CCCCN)C(N)=O)CC(C)C)CC(C)C)CC(C)C)CC(C)C)CC(C)C)CC(C)C`: the MIC was above 512 µg/mL.
Compound `CC(=O)NCCC(=O)N(CCC(=O)N(CCN)CCC(=O)NCCC(=O)N(CCC(=O)N(CCN)CCC(=O)NCCC(=O)N(CCC(=O)N(CCN)CCC(=O)NCCC(=O)N(CCC(=O)N(CCN)CCC(=O)NCCC(=O)N(CCC(=O)N(CCN)CCC(=O)N[C@@H](CCCCN)C(N)=O)CC(C)C)CC(C)C)CC(C)C)CC(C)C)CC(C)C` registered a minimal inhibitory concentration (MIC) of 256 µg/mL (≈ 146 µM).
`CC(=O)N(CCC(=O)N(CCCN(C)C)CCC(=O)N(CCC(=O)N(CCC(=O)N(CCCN(C)C)CCC(=O)N(CCC(=O)N(CCC(=O)N(CCCN(C)C)CCC(=O)N(CCC(=O)N[C@@H](CCCCN)C(N)=O)CC(C)C)Cc1ccccc1)CC(C)C)Cc1ccccc1)CC(C)C)Cc1ccccc1` displayed an MIC of 128 µg/mL (≈ 84.1 µM).
For `CC(=O)NCCC(=O)N(CCC(=O)N(CCCN(C)C)CCC(=O)NCCC(=O)N(CCC(=O)N(CCCN(C)C)CCC(=O)NCCC(=O)N(CCC(=O)N(CCCN(C)C)CCC(=O)NCCC(=O)N(CCC(=O)N(CCCN(C)C)CCC(=O)NCCC(=O)N(CCC(=O)N(CCCN(C)C)CCC(=O)NCCC(=O)N(CCC(=O)N(CCCN(C)C)CCC(=O)NCCC(=O)N(CCC(=O)N(CCCN(C)C)CCC(=O)NCCC(=O)N(CCC(=O)N(CCCN(C)C)CCC(=O)N[C@@H](CCCCN)C(N)=O)CC(C)C)CC(C)C)CC(C)C)CC(C)C)CC(C)C)CC(C)C)CC(C)C)CC(C)C` the value was above 512 µg/mL.
